Activity calls are given as the source filed them. No cut-off for these calls is given here.
Legend:
[1] = target: T1, 5-hydroxytryptamine receptor 1A (Rattus norvegicus, UniProt P19327); experiment: Displacement of [3H]-8-OH-DPAT from 5-HT1A receptor in Sprague-Dawley albinus rat cerebral cortex membranes after 15 mins; format: cell membranes, Membrane
T1 sequence (P19327 whole entry): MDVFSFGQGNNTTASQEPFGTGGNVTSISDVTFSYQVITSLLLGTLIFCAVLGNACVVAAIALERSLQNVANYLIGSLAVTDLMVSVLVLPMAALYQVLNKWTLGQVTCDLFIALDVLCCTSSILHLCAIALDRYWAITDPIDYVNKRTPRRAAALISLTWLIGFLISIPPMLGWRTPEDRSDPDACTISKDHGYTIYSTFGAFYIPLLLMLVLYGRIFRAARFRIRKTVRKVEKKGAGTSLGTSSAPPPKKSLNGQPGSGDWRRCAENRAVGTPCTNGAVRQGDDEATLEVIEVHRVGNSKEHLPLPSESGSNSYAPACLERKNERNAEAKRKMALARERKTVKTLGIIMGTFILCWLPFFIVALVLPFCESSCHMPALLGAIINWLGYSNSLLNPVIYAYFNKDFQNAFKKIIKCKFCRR

[2] = target: 5-hydroxytryptamine receptor 2A (Rattus norvegicus, UniProt P14842); experiment: Displacement of [3H]ketanserin from 5HT2A receptor in Sprague-Dawley albinus rat frontal cortex membranes after 15 mins; format: cell membranes, Membrane
Chain of 5-hydroxytryptamine receptor 2A (P14842 whole entry): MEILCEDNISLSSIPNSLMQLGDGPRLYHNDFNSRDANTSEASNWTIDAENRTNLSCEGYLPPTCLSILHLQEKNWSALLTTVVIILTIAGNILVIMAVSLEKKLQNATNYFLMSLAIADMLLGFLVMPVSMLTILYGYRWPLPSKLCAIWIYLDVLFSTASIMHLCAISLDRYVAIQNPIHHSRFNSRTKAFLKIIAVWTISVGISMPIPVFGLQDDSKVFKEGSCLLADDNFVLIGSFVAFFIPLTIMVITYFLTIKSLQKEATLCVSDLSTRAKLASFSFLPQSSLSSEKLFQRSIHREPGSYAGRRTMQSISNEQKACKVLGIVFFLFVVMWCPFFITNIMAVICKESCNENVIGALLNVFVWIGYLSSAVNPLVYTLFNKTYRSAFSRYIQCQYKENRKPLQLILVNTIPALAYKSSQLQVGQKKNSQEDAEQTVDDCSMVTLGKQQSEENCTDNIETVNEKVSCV
In short: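 Rat frontal cortex membranes (male Sprague–Dawley, 180–200 g). Nonspecific binding was set with 1 μM cinanserin.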

[3] = target: T2, 5-hydroxytryptamine receptor 1A (Homo sapiens) (UniProt P08908); experiment: Agonist activity at human 5HT1A receptor expressed in human HeLa cells assessed as inhibition of forskolin-stimulated cAMP production pretreated 20 mins before forskolin challenge measured after 2 hrs by RIA relative to control; format: functional, cell-based
T2 sequence (whole entry): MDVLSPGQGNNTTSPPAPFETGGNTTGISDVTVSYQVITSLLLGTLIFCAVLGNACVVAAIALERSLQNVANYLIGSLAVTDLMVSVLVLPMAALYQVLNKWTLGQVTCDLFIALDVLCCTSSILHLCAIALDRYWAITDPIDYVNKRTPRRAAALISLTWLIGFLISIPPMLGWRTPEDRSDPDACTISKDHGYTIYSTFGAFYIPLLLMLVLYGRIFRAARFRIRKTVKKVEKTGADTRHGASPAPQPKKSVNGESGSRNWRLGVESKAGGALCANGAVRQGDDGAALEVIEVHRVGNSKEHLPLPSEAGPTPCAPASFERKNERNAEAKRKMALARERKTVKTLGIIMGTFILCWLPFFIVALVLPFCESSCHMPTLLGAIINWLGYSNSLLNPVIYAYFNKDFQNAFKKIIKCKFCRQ

[4] = target: T3, 5-hydroxytryptamine receptor 1A (Homo sapiens, UniProt P08908); experiment: Agonist activity at human 5HT1A receptor expressed in human HeLa cells assessed as inhibition of forskolin-stimulated cAMP production […] measured after 2 hrs by RIA; format: functional, cell-based
T3 sequence (P08908 whole entry): T2 sequence (whole entry)
In short: (§1)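 HeLa cells stably expressing the h5-HT1AR, grown in DMEM with 2 mM glutamine, 1 mM pyruvate and 10% heat-inactivated FCS, and used after 2–3 days at about 7.5 × 10^4 cells/well. After a PBS wash, cells were incubated 10 min in PBS with 0.5 mM isobutylmethylxanthine and 10 μM forskolin, with or without compound. The reaction was stopped with ice-cold ethanol, extracted 2 h and lyophilized; cAMP was measured by RIA.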

[5] = target: T4, 5-hydroxytryptamine receptor 3A (Rattus norvegicus, UniProt P35563); experiment: Displacement of [3H]-LY278584 from 5HT3 receptor in Sprague-Dawley albinus rat cerebral cortex membranes after 30 mins; format: cell membranes, Membrane
T4 sequence (P35563 whole entry): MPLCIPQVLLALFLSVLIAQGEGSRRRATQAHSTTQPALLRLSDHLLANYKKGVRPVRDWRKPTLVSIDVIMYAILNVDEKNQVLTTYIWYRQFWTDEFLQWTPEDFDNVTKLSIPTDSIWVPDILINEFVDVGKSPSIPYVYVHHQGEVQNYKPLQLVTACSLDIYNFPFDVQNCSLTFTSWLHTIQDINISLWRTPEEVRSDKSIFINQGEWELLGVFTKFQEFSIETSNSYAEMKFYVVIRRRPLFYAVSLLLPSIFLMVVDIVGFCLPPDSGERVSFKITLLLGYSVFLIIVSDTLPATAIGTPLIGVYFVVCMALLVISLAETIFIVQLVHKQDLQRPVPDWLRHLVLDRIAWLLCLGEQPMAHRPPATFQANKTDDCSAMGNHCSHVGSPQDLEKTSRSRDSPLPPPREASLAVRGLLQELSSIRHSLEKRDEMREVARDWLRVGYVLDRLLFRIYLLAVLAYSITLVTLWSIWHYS

[6] = target: 5-hydroxytryptamine receptor 4 (Rattus norvegicus, UniProt Q62758); experiment: Displacement of [3H]GR113808 from 5HT4 receptor in Sprague-Dawley albinus rat striatal membranes after 30 mins by scintillation counting; format: cell membranes, Membrane
Chain of 5-hydroxytryptamine receptor 4 (Q62758 whole entry): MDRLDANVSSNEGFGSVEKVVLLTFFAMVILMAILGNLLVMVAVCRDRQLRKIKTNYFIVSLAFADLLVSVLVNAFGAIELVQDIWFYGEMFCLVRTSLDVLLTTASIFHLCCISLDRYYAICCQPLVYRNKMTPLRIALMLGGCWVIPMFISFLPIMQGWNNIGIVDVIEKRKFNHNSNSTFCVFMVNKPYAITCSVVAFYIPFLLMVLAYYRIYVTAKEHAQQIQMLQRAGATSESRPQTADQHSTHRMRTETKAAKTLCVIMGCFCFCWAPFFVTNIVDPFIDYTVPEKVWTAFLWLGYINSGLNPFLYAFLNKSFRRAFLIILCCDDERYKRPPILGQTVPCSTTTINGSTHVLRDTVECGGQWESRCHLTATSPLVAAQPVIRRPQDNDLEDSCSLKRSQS

D(2) dopamine receptor = D(2) dopamine receptor (Rattus norvegicus, UniProt P61169); experiment: Displacement of [3H]spiperone from dopamine D2 receptor in Sprague-Dawley albinus rat striatal membranes after 15 mins; format: cell membranes, Membrane
Chain of D(2) dopamine receptor (P61169 whole entry): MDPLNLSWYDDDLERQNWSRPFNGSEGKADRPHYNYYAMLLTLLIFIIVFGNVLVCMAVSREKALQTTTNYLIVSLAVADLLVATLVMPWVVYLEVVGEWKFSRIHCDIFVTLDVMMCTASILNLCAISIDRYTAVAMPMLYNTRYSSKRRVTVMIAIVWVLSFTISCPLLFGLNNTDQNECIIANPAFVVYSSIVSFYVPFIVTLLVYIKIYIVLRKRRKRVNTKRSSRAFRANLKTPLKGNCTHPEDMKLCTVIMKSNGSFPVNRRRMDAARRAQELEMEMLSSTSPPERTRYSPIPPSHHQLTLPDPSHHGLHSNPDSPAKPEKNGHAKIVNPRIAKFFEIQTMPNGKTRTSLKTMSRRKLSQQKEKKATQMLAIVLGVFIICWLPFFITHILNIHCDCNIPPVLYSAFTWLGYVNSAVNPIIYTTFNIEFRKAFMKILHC

[7] = target: 5-hydroxytryptamine receptor 7 (Rattus norvegicus, UniProt P32305); experiment: Displacement of [3H]-5-CT from 5HT7 receptor in Sprague-Dawley albinus rat hyphalamic membranes after 120 mins; format: cell membranes, Membrane
Chain of 5-hydroxytryptamine receptor 7 (P32305 whole entry): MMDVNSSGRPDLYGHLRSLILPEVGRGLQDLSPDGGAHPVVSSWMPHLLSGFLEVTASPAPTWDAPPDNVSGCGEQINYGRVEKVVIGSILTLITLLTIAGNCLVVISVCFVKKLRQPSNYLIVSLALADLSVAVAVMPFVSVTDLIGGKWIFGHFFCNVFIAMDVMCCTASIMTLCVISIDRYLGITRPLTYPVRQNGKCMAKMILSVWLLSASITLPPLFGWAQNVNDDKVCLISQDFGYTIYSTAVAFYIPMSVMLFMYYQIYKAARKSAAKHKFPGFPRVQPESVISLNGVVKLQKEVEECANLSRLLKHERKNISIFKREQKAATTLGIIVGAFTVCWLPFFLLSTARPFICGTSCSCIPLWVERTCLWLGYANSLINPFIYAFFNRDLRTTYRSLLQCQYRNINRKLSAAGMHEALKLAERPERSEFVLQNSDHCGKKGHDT

[8] = target: T5, Adrenergic receptor alpha-1 (Rattus norvegicus, UniProt P15823+P23944+P43140); experiment: Displacement of [3H]prazosin from alpha1 adrenoceptor in Sprague-Dawley albinus rat cerebral cortex membranes after 30 mins; format: cell membranes, Membrane
T5 sequence (P15823 whole entry): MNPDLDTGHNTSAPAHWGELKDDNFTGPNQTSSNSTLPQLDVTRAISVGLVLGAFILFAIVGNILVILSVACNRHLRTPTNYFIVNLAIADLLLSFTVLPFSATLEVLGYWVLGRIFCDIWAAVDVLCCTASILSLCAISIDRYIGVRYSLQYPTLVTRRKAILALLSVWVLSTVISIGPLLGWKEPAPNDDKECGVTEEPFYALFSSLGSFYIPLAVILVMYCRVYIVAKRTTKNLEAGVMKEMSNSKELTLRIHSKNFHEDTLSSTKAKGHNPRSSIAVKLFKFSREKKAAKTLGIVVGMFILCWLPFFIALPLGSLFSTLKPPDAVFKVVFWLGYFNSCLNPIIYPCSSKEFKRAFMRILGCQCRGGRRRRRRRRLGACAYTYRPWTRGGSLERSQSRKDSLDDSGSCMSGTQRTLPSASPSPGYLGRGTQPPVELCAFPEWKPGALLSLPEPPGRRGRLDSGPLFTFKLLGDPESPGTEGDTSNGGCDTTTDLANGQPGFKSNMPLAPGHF
T5 sequence (P23944 whole entry): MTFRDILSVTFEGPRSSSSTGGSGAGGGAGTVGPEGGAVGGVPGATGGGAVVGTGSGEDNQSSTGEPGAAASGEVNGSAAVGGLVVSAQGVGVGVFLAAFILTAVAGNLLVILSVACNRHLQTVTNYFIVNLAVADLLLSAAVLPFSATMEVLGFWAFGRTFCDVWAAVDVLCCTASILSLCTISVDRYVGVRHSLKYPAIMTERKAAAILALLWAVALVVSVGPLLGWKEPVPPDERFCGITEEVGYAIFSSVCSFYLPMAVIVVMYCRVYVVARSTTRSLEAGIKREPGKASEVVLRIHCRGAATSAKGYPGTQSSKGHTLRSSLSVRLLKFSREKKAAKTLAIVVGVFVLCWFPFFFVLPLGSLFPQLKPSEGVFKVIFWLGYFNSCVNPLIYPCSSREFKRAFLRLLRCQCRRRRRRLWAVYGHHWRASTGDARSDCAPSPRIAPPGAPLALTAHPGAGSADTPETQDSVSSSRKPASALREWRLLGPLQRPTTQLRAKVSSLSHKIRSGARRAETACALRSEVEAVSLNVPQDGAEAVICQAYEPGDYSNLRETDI
T5 sequence (P43140 whole entry): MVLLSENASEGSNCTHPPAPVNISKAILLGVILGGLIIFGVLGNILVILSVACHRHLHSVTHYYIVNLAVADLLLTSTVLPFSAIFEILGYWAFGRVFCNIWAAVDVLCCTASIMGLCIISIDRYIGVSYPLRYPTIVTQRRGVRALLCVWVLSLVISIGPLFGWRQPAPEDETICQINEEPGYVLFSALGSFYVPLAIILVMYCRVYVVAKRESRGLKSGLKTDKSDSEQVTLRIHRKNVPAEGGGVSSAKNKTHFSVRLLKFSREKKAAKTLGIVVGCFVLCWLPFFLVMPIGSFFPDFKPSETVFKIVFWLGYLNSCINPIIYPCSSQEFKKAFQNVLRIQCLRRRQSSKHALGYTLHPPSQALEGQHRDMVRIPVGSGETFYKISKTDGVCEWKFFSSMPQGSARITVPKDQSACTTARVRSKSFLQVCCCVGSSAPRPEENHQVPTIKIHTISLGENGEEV
In short: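 Rat cerebral cortex membranes (about 250 μg protein; male Sprague–Dawley, 180–200 g) in 50 mM Tris-HCl with 10 mM MgCl2, pH 7.4. Incubation was 30 min at 25 °C with 0.2 nM [3H]prazosin and six competitor concentrations. Nonspecific binding was set with 10 μM phentolamine.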

[9] = target: T2, 5-hydroxytryptamine receptor 1A (Homo sapiens); experiment: Partial agonist activity at human 5HT1A receptor expressed in human HeLa cells assessed as inhibition of forskolin-stimulated cAMP production pretreated 20 mins before forskolin challenge measured after 2 hrs by RIA; format: functional, cell-based; in short: as §1
[10] = Neuroprotective activity in Wistar rat hippocampi primary neuronal cells assessed as protection against oxygen-glucose deprivation induced cell death at 1 uM after 18 hrs by MTT assay; format: functional, Hippocampus, Primary neuron
[11] = Neuroprotective activity in Wistar rat hippocampi primary neuronal cells assessed as protection against serum-deprivation induced cell death at 1 uM after 24 hrs by MTT assay; format: functional, Hippocampus, Primary neuron
In short: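 Mixed neuron-glia cultures from E18 Wistar rat hippocampi (Neurobasal plus 10% FCS), used at 11 days in vitro. Medium replaced by saline to withdraw serum; cells held 24 h with compound. Cell survival measured by MTT reduction, expressed as % protection.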

[12] = Neuroprotective activity in Wistar rat hippocampi primary neuronal cells assessed as protection against glutamate-induced cell death at 1 uM treated 30 min before glutamate challenge measured after 22 hrs by MTT assay; format: functional, Hippocampus, Primary neuron
In short: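 E18 fetal Wistar rat hippocampal neurons in neuron-enriched culture (Neurobasal, 2% B27, poly-L-lysine), used at 11 days in vitro. Compound added 30 min before 1 mM glutamate, exposure 22 h. Survival by MTT (mitochondrial dehydrogenase) read-out, reported as % protection.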

| SMILES | Ki [1] | Ki [2] | Emax [3] | also measured |
| --- | --- | --- | --- | --- |
| O=C1C2CCCN2C(=O)N1CCCCNCc1cccc2ccccc12 (stereo not drawn) | > 1000 nM |  |  |  |
| O=C1C2CCCN2C(=O)N1CCCCNCc1ccccn1 (stereo not drawn) | > 1000 nM |  |  |  |
| O=C1C2CCCN2C(=O)N1CC#CCNCC1CCc2ccccc2O1 (stereo not drawn) | > 1000 nM |  |  |  |
| O=C1CSC(=O)N1CCCCCCNCC1CCc2ccccc2O1 (stereo not drawn) |  | > 1000 nM | 87% | EC50 [4]: 19.9 nM |
| Cl.O=C1C2CCCN2C(=O)N1CCCCNCCc1cccc2ccccc12 (stereo not drawn) |  | > 1000 nM |  | Ki [5]: > 1000 nM; Ki [6]: > 1000 nM; Ki (D(2) dopamine receptor): > 1000 nM; Ki [7]: > 1000 nM; Ki [8]: > 1000 nM |
| O=C1CSC(=O)N1CCCCCNCC1CCc2ccccc2O1 (stereo not drawn) |  | > 1000 nM | 94.8% | EC50 [4]: 34.2 nM |
| O=C1C2CCCN2C(=O)N1CCCCNCc1ccc2ccccc2n1 (stereo not drawn) | 8.3 nM | > 1000 nM | 75.8% | Activity [9]: Active |
| CCCN(CCC)C1CCc2cccc(O)c2C1 (stereo not drawn) [8-OH-DPAT] |  |  |  | Activity [10]: 54%; Activity [11]: 44%; Activity [12]: 37% |
| O=C1C2CCCCN2C(=O)N1CCCCNCC1CCc2ccccc2O1 (stereo not drawn) | 2.4 nM | > 1000 nM | 77.9% | Activity [9]: Active |
| O=C1C2CCCN2C(=O)N1CCCCCNCC1CCc2ccccc2O1 (stereo not drawn) | 12.9 nM | > 1000 nM | 92.5% | EC50 [4]: 157 nM |
| O=C1C2CCCN2C(=O)N1CCCCNCCc1ccccc1 (stereo not drawn) | > 1000 nM |  |  |  |
| Cl.O=C1C2CCCCN2C(=O)CN1CCCCNCC1CCc2ccccc2O1 (stereo not drawn) | 34 nM | > 1000 nM |  | Ki [5]: > 1000 nM; Ki [6]: > 1000 nM; Ki (D(2) dopamine receptor): > 1000 nM; Ki [7]: > 1000 nM; Ki [8]: 67 nM |
| O=C1C2CCCN2C(=O)N1CCCCNCc1cccs1 (stereo not drawn) | > 1000 nM |  |  |  |
| O=C1CSC(=O)N1CCCCNCC1CCc2ccccc2O1 (stereo not drawn) | 15.1 nM | > 1000 nM | 89.6% |  |
| O=C1C2CCCN2C(=O)N1CCCCCCCCNCC1CCc2ccccc2O1 (stereo not drawn) | 87.6 nM |  |  |  |

Reference: ChEMBL document CHEMBL1926607 (J Med Chem, 2011)
